Reference: ChEMBL document CHEMBL1142133 (2007)
≈ marks a conversion by molar mass, not a printed value.

Experiments:
Cryptococcus neoformans [1] = test: Antifungal activity against flucytosine-resistant Cryptococcus neoformans 98.1121 by checkerboard method; format: functional
Cryptococcus neoformans [2] = test: Antifungal activity against flucytosine-resistant Cryptococcus neoformans 550 by checkerboard method; format: functional
Cryptococcus neoformans [3] = test: Antifungal activity against flucytosine-resistant Cryptococcus neoformans 280 by checkerboard method; format: functional
Cryptococcus neoformans [4] = test: Antifungal activity against flucytosine-resistant Cryptococcus neoformans 276 by checkerboard method; format: functional
Cryptococcus neoformans [5] = test: Antifungal activity against flucytosine-resistant Cryptococcus neoformans 285 by checkerboard method; format: functional
Cryptococcus neoformans [6] = test: Antifungal activity against flucytosine-resistant Cryptococcus neoformans 533 by checkerboard method; format: functional
Cryptococcus neoformans [7] = test: Antifungal activity against flucytosine-resistant Cryptococcus neoformans 98.0176 by checkerboard method; format: functional
Cryptococcus neoformans [8] = test: Antifungal activity against flucytosine-resistant Cryptococcus neoformans 98.0673 by checkerboard method; format: functional
Cryptococcus neoformans [9] = test: Antifungal activity against flucytosine-resistant Cryptococcus neoformans 18476 by checkerboard method; format: functional
Cryptococcus neoformans [10] = test: Antifungal activity against flucytosine-resistant Cryptococcus neoformans 99.1026 by checkerboard method; format: functional
Cryptococcus neoformans [11] = test: Antifungal activity against flucytosine-resistant Cryptococcus neoformans 18476 at 0.125 ug/ml after 72 hrs by time-kill method; format: functional
Method in brief: (§1)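 Time-kill assay run as in the authors' earlier method. […] Read-out was log10 CFU/ml after 72 h incubation, compared with a drug-free control.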

Cryptococcus neoformans [12] = test: Antifungal activity against flucytosine-resistant Cryptococcus neoformans 550 by Etest method in presence of flucytosine; format: functional
Cryptococcus neoformans [13] = test: Antifungal activity against flucytosine-resistant Cryptococcus neoformans 550 by checkerboard method in presence of flucytosine; format: functional
Cryptococcus neoformans [14] = test: Antifungal activity against flucytosine-resistant Cryptococcus neoformans 98.1121 at 0.125 ug/ml after 72 hrs by time-kill method; format: functional
Method in brief: (§2)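 Time-kill assay on flucytosine-resistant isolates. […] Viable counts were taken as log10 CFU per ml after 72 h of incubation.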

Cryptococcus neoformans [15] = test: Antifungal activity against flucytosine-resistant Cryptococcus neoformans 18476 by checkerboard method in presence of flucytosine; format: functional
Cryptococcus neoformans [16] = test: Antifungal activity against flucytosine-resistant Cryptococcus neoformans 98.0176 at 0.125 ug/ml after 72 hrs by time-kill method; format: functional; method in brief: as §1
Cryptococcus neoformans [17] = test: Antifungal activity against flucytosine-resistant Cryptococcus neoformans 98.0176 by checkerboard method in presence of flucytosine; format: functional
Cryptococcus neoformans [18] = test: Antifungal activity against flucytosine-resistant Cryptococcus neoformans 18476 by Etest method in presence of flucytosine; format: functional
Cryptococcus neoformans [19] = test: Antifungal activity against flucytosine-resistant Cryptococcus neoformans 99.1026 at 0.125 ug/ml after 72 hrs by time-kill method; format: functional; method in brief: as §2
Cryptococcus neoformans [20] = test: Antifungal activity against flucytosine-resistant Cryptococcus neoformans 280 by Etest method in presence of flucytosine; format: functional
Cryptococcus neoformans [21] = test: Antifungal activity against flucytosine-resistant Cryptococcus neoformans 276 at 0.125 ug/ml after 72 hrs by time-kill method; format: functional; method in brief: as §1
Cryptococcus neoformans [22] = test: Antifungal activity against flucytosine-resistant Cryptococcus neoformans 550 at 0.19 ug/ml after 72 hrs by time-kill method; format: functional
Cryptococcus neoformans [23] = test: Antifungal activity against flucytosine-resistant Cryptococcus neoformans 98.0176 by Etest method in presence of flucytosine; format: functional
Cryptococcus neoformans [24] = test: Antifungal activity against flucytosine-resistant Cryptococcus neoformans 276 by Etest method in presence of flucytosine; format: functional
Cryptococcus neoformans [25] = test: Antifungal activity against flucytosine-resistant Cryptococcus neoformans 533 by checkerboard method in presence of flucytosine; format: functional
Cryptococcus neoformans [26] = test: Antifungal activity against flucytosine-resistant Cryptococcus neoformans 533 by Etest method in presence of flucytosine; format: functional
Cryptococcus neoformans [27] = test: Antifungal activity against flucytosine-resistant Cryptococcus neoformans 285 by Etest method in presence of flucytosine; format: functional
Cryptococcus neoformans [28] = test: Antifungal activity against flucytosine-resistant Cryptococcus neoformans 98.0673 at 0.125 ug/ml after 72 hrs by time-kill method; format: functional; method in brief: as §1
Cryptococcus neoformans [29] = test: Antifungal activity against flucytosine-resistant Cryptococcus neoformans 98.0673 by Etest method in presence of flucytosine; format: functional
Cryptococcus neoformans [30] = test: Antifungal activity against flucytosine-resistant Cryptococcus neoformans 276 by checkerboard method in presence of flucytosine; format: functional
Cryptococcus neoformans [31] = test: Antifungal activity against flucytosine-resistant Cryptococcus neoformans 99.1026 by Etest method in presence of flucytosine; format: functional
Cryptococcus neoformans [32] = test: Antifungal activity against flucytosine-resistant Cryptococcus neoformans 280 at 0.125 ug/ml after 72 hrs by time-kill method; format: functional; method in brief: as §1
Cryptococcus neoformans [33] = test: microbe, parasite or virus in culture
Cryptococcus neoformans [34] = test: Antifungal activity against flucytosine-resistant Cryptococcus neoformans 533 at 0.125 ug/ml after 72 hrs by time-kill method; format: functional; method in brief: as §1
Cryptococcus neoformans [35] = test: Antifungal activity against flucytosine-resistant Cryptococcus neoformans 98.1121 by Etest method in presence of flucytosine; format: functional
Cryptococcus neoformans [36] = test: Antifungal activity against flucytosine-resistant Cryptococcus neoformans 99.1026 by checkerboard method in presence of flucytosine; format: functional

Structure (SMILES): O=c1[nH]cc(F)c(=O)[nH]1 [FLUOROURACIL]
- MIC (Cryptococcus neoformans [1]): 256 µg/mL
- MIC (Cryptococcus neoformans [2]): 0.5 µg/mL
- MIC (Cryptococcus neoformans [3]): 256 µg/mL
- MIC (Cryptococcus neoformans [4]): 256 µg/mL
- MIC (Cryptococcus neoformans [5]): 4 µg/mL
- MIC (Cryptococcus neoformans [6]): 256 µg/mL
- MIC (Cryptococcus neoformans [7]): 0.008 µg/mL
- MIC (Cryptococcus neoformans [8]): 16 µg/mL
- MIC (Cryptococcus neoformans [9]): 0.25 µg/mL
- MIC (Cryptococcus neoformans [10]): 8 µg/mL

Structure (SMILES): C[C@@H]1[C@H](O)[C@@H](C)/C=C/C=C/C=C/C=C/C=C/C=C/C=C/[C@H](O[C@@H]2O[C@H](C)[C@@H](O)[C@H](N)[C@@H]2O)C[C@@H]2O[C@](O)(C[C@@H](O)C[C@@H](O)[C@H](O)CC[C@@H](O)C[C@@H](O)CC(=O)O[C@H]1C)C[C@H](O)[C@H]2C(=O)O [AMPHOTERICIN B]
- log10CFU/ml (Cryptococcus neoformans [11]): 6.7
- MIC (Cryptococcus neoformans [12]): 0.094 µg/mL
- MIC (Cryptococcus neoformans [13]): 0.06 µg/mL
- log10CFU/ml (Cryptococcus neoformans [14]): 1.5
- MIC (Cryptococcus neoformans [15]): 0.12 µg/mL
- log10CFU/ml (Cryptococcus neoformans [16]): 6.5
- MIC (Cryptococcus neoformans [3]): 1 µg/mL
- MIC (Cryptococcus neoformans [17]): 0.12 µg/mL
- MIC (Cryptococcus neoformans [18]): 0.094 µg/mL
- MIC (Cryptococcus neoformans [5]): 1 µg/mL
- log10CFU/ml (Cryptococcus neoformans [19]): 5.2
- MIC (Cryptococcus neoformans [20]): 0.094 µg/mL
- log10CFU/ml (Cryptococcus neoformans [21]): 7.3
- log10CFU/ml (Cryptococcus neoformans [22]): 7.2
- MIC (Cryptococcus neoformans [23]): 0.094 µg/mL
- MIC (Cryptococcus neoformans [24]): 0.094 µg/mL
- MIC (Cryptococcus neoformans [25]): 0.12 µg/mL
- MIC (Cryptococcus neoformans [26]): 0.094 µg/mL
- MIC (Cryptococcus neoformans [27]): 0.095 µg/mL
- MIC (Cryptococcus neoformans [8]): 1 µg/mL
- log10CFU/ml (Cryptococcus neoformans [28]): 7.2
- MIC (Cryptococcus neoformans [29]): 0.094 µg/mL
- MIC (Cryptococcus neoformans [30]): 0.06 µg/mL
- MIC (Cryptococcus neoformans [31]): 0.094 µg/mL
- MIC (Cryptococcus neoformans [9]): 0.25 µg/mL
- log10CFU/ml (Cryptococcus neoformans [32]): 5.6
- MIC (Cryptococcus neoformans [33]): 0.25 µg/mL (≈ 0.271 µM)
- log10CFU/ml (Cryptococcus neoformans [34]): 7.4
- MIC (Cryptococcus neoformans [35]): 0.094 µg/mL
- MIC (Cryptococcus neoformans [36]): 0.06 µg/mL
